Compound activity: PubChem, several laboratories
Hits are enriched below; roughly 2.1% of the tested compounds scored in any of these assays.
b-catenin transl: modulators of beta-catenin nuclear translocation; nuclear translocation activity, % at 5 µM; AID 1665; hit rate 0.3% among 190,000; HeLa beta-catenin nuclear translocation, immunofluorescence imaging;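 active = nuclear translocation activity above 50% at 5 µM, with a well cell count of 50 or more; inconclusive = wells under 50 cells across six images, flagged as toxic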;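 also: per-cell ratio of nuclear to cytoplasmic median beta-catenin stain intensity; plate controls were DMSO negative control for no effect and GSK-3 inhibitor IX positive control for full effect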
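assay system = human HeLa cells, endogenous beta-catenin | times = compound treatment 24 h, 37°C, 5% CO2 | detection = Anti-beta-catenin immunofluorescence on PFA-fixed, Triton-permeabilized cells, DAPI nuclei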
Arbovirus anti: blocks arbovirus infection | hit rate 0.37% among 200,000 | AID 1251 | arbovirus infection cell-based antiviral screen | inhibition, % at 10 µM; in the data active = inhibition above about 30%
Autophagy HCS: modulators of autophagy; AID 463193; hit rate 0.98% among 190,000; calls only at 10 µM (by protocol); MEF GFP-LC3 puncta imaging; test concentration mostly 10 µM;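 active = percentage of spot-positive cells more than 3 SD above its plate mean, without a fluorescence outlier flag or 80% toxicity; inconclusive = no clear call, values can overlap the other calls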;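 also: spot-positive cell cutoff set from DMSO-treated cells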
MT stabilizer: microtubule stabilization, imaging screen; AID 2205; % tubulin-high responders, % at 10 µM; hit rate 0.83% among 200,000; HeLa tubulin immunostaining HCS, 24 h; share of cells brighter than vehicle mean+2SD;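 active = plate Z-score above 3 for both tubulin-high and condensed-nucleus cell shares, with cell loss under 80%, at 10 µM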;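 also: anti alpha tubulin signal scored within the nucleus-defined area of each cell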
ABCG2 inh: human ABCG2 inhibition, ABCB1 as counter-screen | Q9UNQ0 | IgMXP3 cells, JC-1 efflux, flow cytometry | inhibition, % at 6.6 µM | hit rate 0.1% among 190,000 | AID 1325;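 active = inhibition above 80%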;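 also: 0% = DMSO and 100% = nicardipine control wells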
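test system = two drug-resistant human cell lines, ABCG2 and ABCB1 | amount = 3 million cells/mL final, two lines in 1:1 ratio | reagent = JC-1 transporter substrate | doses = one concentration, 6.6 µM final | incubation = 10 min at 25 °C | signal = flow cytometric JC-1 green MFI at 530 nm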
ABCB1 block: human ABCB1 inhibition, ABCG2 as counter-screen; AID 1326; CCRF-Adr cells, JC-1 efflux, flow cytometry; P08183; hit rate 0.067% among 190,000; inhibition, % at 6.6 µM; in the data active = inhibition above about 40%;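 also: 0% = vehicle and 100% = reference inhibitor; higher value means more JC-1 retained so stronger ABCB1 efflux block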
Target sequence (P08183 whole entry, looked up): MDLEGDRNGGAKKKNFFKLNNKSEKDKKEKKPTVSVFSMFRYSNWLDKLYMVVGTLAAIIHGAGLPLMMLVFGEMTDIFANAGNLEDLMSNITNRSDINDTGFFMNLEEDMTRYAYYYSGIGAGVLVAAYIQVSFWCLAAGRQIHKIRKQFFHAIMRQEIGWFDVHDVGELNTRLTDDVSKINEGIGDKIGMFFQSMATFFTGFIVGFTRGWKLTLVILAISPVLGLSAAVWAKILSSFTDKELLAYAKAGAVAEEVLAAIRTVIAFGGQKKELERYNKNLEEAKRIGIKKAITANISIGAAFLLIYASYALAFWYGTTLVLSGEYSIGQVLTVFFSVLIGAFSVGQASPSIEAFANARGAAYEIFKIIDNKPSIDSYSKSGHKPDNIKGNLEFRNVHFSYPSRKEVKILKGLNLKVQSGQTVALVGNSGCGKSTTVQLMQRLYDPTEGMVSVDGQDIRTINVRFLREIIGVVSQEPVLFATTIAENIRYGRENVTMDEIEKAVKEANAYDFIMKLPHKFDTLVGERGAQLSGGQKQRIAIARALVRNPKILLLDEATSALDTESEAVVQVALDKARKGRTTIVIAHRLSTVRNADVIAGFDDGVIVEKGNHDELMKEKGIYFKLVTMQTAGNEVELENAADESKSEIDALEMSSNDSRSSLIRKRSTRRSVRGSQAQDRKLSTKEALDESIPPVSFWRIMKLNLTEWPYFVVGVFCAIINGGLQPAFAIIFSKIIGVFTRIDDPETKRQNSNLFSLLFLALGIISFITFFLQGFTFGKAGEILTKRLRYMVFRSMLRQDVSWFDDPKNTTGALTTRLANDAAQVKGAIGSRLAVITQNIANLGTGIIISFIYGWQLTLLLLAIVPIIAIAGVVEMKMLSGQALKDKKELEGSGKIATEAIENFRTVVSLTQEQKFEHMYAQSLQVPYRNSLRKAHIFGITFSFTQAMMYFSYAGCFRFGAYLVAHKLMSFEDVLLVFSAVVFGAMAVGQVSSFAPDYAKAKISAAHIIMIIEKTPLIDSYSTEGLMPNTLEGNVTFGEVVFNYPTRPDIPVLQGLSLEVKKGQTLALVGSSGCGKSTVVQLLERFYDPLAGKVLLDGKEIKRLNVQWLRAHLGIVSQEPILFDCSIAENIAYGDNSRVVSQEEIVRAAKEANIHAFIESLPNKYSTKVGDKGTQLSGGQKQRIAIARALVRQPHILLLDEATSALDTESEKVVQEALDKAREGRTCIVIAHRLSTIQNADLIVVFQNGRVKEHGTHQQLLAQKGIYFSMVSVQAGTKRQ
* hit, by the source's call; i = inactive; u = inconclusive; x = not tested or not shown; + = active, no number; ! = not active in a repeat.

SMILES	b-catenin transl	Arbovirus anti	Autophagy HCS	MT stabilizer	ABCG2 inh	ABCB1 block
CCOc1ccc(OCC(O)CNC2CCN(Cc3ccccc3)CC2)cc1 (stereo not given)	1	-21	i	14	4	1
CN(C)c1ccc(C(=O)c2ccc(N(C)C)c(N)c2)cc1N	5	-16	i	23*	0	0
Cc1ccc2c(C)c(C(=O)N(Cc3cccs3)C3CCS(=O)(=O)C3)oc2c1 (stereo not given)	-1	6	i	3	3	2
COC(=O)c1ccc(-c2nc3ccc(C)cc3o2)cc1	0	-26	i	52*	7	1
CCc1ccc(/C=N/NC(=O)c2cc(-c3ccccc3OC)nc3ccccc23)s1	2	-8	i	1	2	1
CC(C)CC(=O)NC(=S)Nc1ccc(S(=O)(=O)Nc2nccs2)cc1	2	6	+	3	-3	-1
COC(=O)c1sccc1NC(=O)CSc1ccccc1NS(=O)(=O)c1ccc(F)cc1	1	7	i	1	1	0
O=C1CN(C(=O)CSc2nc3ccccc3c(=O)n2CCCN2CCOCC2)c2ccccc2N1	0	x	x	x	x	x
COC(=O)c1cc(C(=O)N2CCN(c3ccccc3OC)CC2)cc([N+](=O)[O-])c1	70*	-11	i	27*	6	2
COc1ccc(-c2csc(NC(=O)c3ccc(OCC(=O)N4CCOCC4)c(OC)c3)n2)cc1	-1	44*	i	4	-5	0
COc1cc(C(=O)NCCC(=O)NCCN2CCCCCC2)cc(OC)c1OC	-2	4	i	3	1	0
CCOC(=O)/C(C#N)=C\c1ccc(OC)c(OC)c1	0	15	i	4	-1	0
Cc1cc(NCCN2CCOCC2)n2nc(C)c(-c3ccccc3)c2n1	-1	-16	i	4	2	0
CCCCOc1ccc(C(O)C(CN2CCCCC2)c2ccccc2)cc1 (stereo not given)	-1	37*	i	5	-3	1
Fc1ccccc1COc1ccc2ccccc2c1CNc1nn[nH]n1	-4	31*	i	18*	0	0
Cc1ccc(S(=O)(=O)N2c3ccc(S(N)(=O)=O)cc3CC2C)cc1 (stereo not given)	-5	2	i	2	2	1
CCOc1ccccc1-n1c(SCC(=O)Nc2ccc(CC)cc2)nc2n[nH]c(C)c2c1=N	-5	-23	i	3	-3	-1
O=C1NC(=Nc2ccccc2)S/C1=C\c1cccn1-c1ccccc1	10	-24	i	21*	2	0
CC(=O)c1nc(N2C(=O)CC(Cc3cc(C)cc(C)c3)C2=O)sc1C (stereo not given)	-1	1	+	2	10	x
FC(F)(F)c1ccccc1NC(=S)NC1CCN(Cc2ccccc2)CC1	1	-6	+	5	-1	0
CC(=O)/C=C/n1c(=S)oc2ccccc21	-1	-44	+	2	7	0
CCCCCCc1cc2cc(-c3nnc(-c4ccccc4OC)o3)c(=O)oc2cc1O	12	-3	u	3	38	21
O=C(OCCN1C(=O)c2cccc3c(N4CCOCC4)ccc(c23)C1=O)c1cc(Cl)cc(Cl)c1	x	-12	+	30*	-7	4
CCc1ccc(NC(=S)NNC(=O)c2ccccc2OC(F)F)cc1	13	-9	i	16*	-1	0
CC(C)c1ccc2c(c1)[C@H]1OCC[C@H]1[C@@H](c1cccs1)N2	36	-4	+	20*	7	1
SMILES	b-catenin transl	Arbovirus anti	Autophagy HCS	MT stabilizer	ABCG2 inh	ABCB1 block
CC(=O)c1cc2c(cc1NS(=O)(=O)c1ccccc1C)OCO2	0	-12	i	3	1	0
CCCC(=O)Nc1ccc(Cl)c(NC(=S)NC(=O)C(C)C)c1	4	4	i	4	4	0
CCn1c(/C=C/c2c(C)[nH]c3ccccc23)nc2ccccc2c1=O	10	-1	i	16	5	0
CN1CCN(S(=O)(=O)c2ccc(Cc3ccc(S(=O)(=O)N4CCN(C)CC4)cc3)cc2)CC1	-7	-7	+	3	31	0
C=CCN(CC=C)S(=O)(=O)c1ccc(C(=O)Nc2nnc(COC)o2)cc1	0	8	+	3	1	0
O=C(N/N=C/c1ccncc1)NC1CCCCC1	-2	4	i	2	4	0
COc1ccc2c(=O)c3c(=O)n(CCc4ccccc4)c(C(C)C)nc3oc2c1	0	x	x	x	x	x
C=CCn1c(SCC(=O)N2CCN(c3ccc(F)cc3)CC2)nnc1-c1cccs1	x	0	i	5	2	1
Cc1ccc(NC2=C(Cl)C(=O)OC2OC(=O)c2ccccc2)c(C)c1 (stereo not given)	0	7	i	4	0	0
COc1ccc(/C=N/NC(=O)c2cccnc2)cc1COc1ccc([N+](=O)[O-])c(C)c1	82*	x	x	x	x	x
c1ccc(CCc2nc3ccccc3[nH]2)cc1	0	-5	i	1	3	0
CCOc1ccc(/C(O)=C2/C(=O)C(=O)N(CC3CCCO3)C2c2ccc(C)o2)cc1 (stereo not given)	0	3	i	2	6	2
Cc1ccc(-c2csc(NC(=O)C3=NN(c4ccccc4)C(=O)CC3)n2)cc1	0	67*	i	2	-3	0
Cc1ccc(S(=O)(=O)N2CCN(Cc3ccccc3C(F)(F)F)CC2)cc1	x	8	i	2	1	0
CCOC(=O)c1ccc(NC(=O)Cn2nnc(-c3ccccc3)n2)cc1	2	39*	i	5	36	2
O=C(CN(C(=O)c1ccc(Cl)cc1)N1C(=O)C2C3C=CC(C3)C2C1=O)c1cccs1 (stereo not given)	10	-3	i	6	-1	0
O=C(O)c1cccnc1Sc1ccc(Cl)cc1	-5	2	+	4	1	0
Cc1ccc(-n2nc(C)c(NC(=O)CCl)c2C)cc1	3	35*	i	9	4	0
CCCCOc1ccc(C(=O)C(CN2CCOCC2)c2ccccc2)cc1 (stereo not given)	u	-34	+	5	2	2
Cc1ccc(-c2cc(C(=O)N/N=C/c3c[nH]c4ccccc34)n[nH]2)o1	0	10	i	9	-7	-2
O=C(Nn1c(SCc2cccc([N+](=O)[O-])c2)nc2ccccc2c1=O)c1ccccc1	1	39*	i	4	-2	0
c1ccc(-c2nnc3sc(-c4csc5c4CCCC5)nn23)cc1	0	-45	i	21*	0	0
Clc1ccc(C2=Nn3c(nnc3-c3n[nH]c4c3CCC4)SC2)cc1Cl	-1	-27	i	19*	7	1
